ChEMBL document CHEMBL4033790, “Design and Synthesis of Novel Deuterated Ligands Functionally Selective for the γ-Aminobutyric Acid Type A Receptor (GABAAR) α6 Subtype with Improved Metabolic Stability and Enhanced Bioavailability” (J Med Chem, 2018)
In brackets after ≈: the same amount, converted by molar mass. Activity calls are given as the source filed them. The calls are words filed in the database; no cut-off is given here.

Legend:
[1] = Metabolic stability in human liver microsomes assessed as parent compound remaining at 10 uM after 60 mins by LC-MS analysis; assay type: ADME, microsome; settings: read-out: Stability
Method in brief: (§1)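 The 60 min samples of the microsomal incubation (10 μM compound, human or mouse liver microsomes at 0.5 mg/mL, NADPH regenerating system, 37 °C) were analysed by LC-MS. Detection used SIM mode with dual ESI/APCI ionization, calibrated to the retention times and masses of the parent and its O-demethylated metabolites. Peak intensities were measured.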

[2] = Metabolic stability in mouse liver microsomes assessed as parent compound remaining at 10 uM after 60 mins by LC-MS analysis; assay type: ADME, microsome; settings: read-out: Stability; method in brief: as §1
[3] = Aqueous solubility of the compound in DI water at pH 7 after 2 hrs by LC-MS analysis; assay type: physicochemical; settings: buffer, pH 7, 2 h
Method in brief: (§2)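 10 mg compound dissolved in 2 mL DMAC; 10 μL of this added to 2 mL DI water (pH 7, sonicated) or 2 mL 0.01 M aq HCl (pH 2), held 2 h at 37 °C. Filtered through 0.45 micron filter, then quantified by LC-MS in SIM mode against calibration curves of standards in DMAC (n = 5); n=3.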

[4] = Solubility of the compound in 0.01M HCl at pH 2 after 2 hrs by LC-MS analysis; assay type: physicochemical; settings: buffer, pH 2, 2 h; method in brief: as §2
HEK-293T = assay: Cytotoxicity against HEK293T cells assessed as reduction in cell viability up to 400 uM after 48 hrs by CellTiter-Glo assay; assay type: cell-based; settings: human
Method in brief: (§3)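 HEK293T and HepG2 cells grown in high-glucose DMEM with non-essential amino acids, 10 mM HEPES, penicillin/streptomycin and 10% heat-inactivated FBS. Cells were harvested with trypsin and plated; compound was pin-transferred 3 h later. Incubation was 48 h, then CellTiter-Glo luminescence was read. Controls were DMSO (negative) and a cytotoxic aminoketone (positive). Quadruplicates, three independent runs, normalized to controls, nonlinear regression.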

HepG2 = assay: Cytotoxicity against human HepG2 cells assessed as reduction in cell viability up to 400 uM after 48 hrs by CellTiter-Glo assay; assay type: cell-based; settings: hepg2, 48 h; method in brief: as §3
Mus musculus = assay: Neurotoxicity in Swiss Webster mouse assessed as induction of motor impairment at 40 mg/kg administered via oral gavage measured after 10 to 60 mins by rotarod method; assay type: toxicity, organism-based; settings: in vivo
Method in brief: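 Female mice were given a single oral gavage dose of 40 mg/kg, either in 50% PBS/40% propylene glycol/10% DMSO or, for poorly soluble compounds, in 2% polyethylene glycol plus 2.5% hydroxymethyl cellulose. Rotarod performance was tested 10, 30 and 60 min after dosing, with diazepam 5 mg/kg as positive control.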

[5] = molecular target: GABA-A receptor; alpha-6/beta-3/gamma-2 (Homo sapiens) (UniProt P18507+P28472+Q16445); assay: Positive allosteric modulation of GABA-A receptor alpha6beta3gamma2 (unknown origin) expressed in Xenopus laevis oocytes assessed as potentiation of EC3 GABA induced currents up to 10 uM at -60 mV holding potential by electrophysiological method; assay type: cell-based
Method in brief: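 Stage 5–6 defolliculated Xenopus oocytes were injected with 2.5 ng total mRNA per oocyte: α1, α2, α3 or α5 with β3 and γ2 at 1:1:5, and α4 or α6 with β3 and γ2 at 3:1:5. Oocytes were kept ≥36 h at 18 °C in NDE medium before recording. Compounds were co-applied with GABA titrated to EC3-5 for each oocyte. Curves were fitted with the Hill equation; mean ± SEM from ≥3 oocytes across two batches.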

[6] = molecular target: Voltage-gated inwardly rectifying potassium channel KCNH2 (Homo sapiens, UniProt Q12809); assay: Displacement of [3H]-dofetilide from human ERG expressed in HEK cell membranes at >10 uM after 60 to 90 mins by scintillation counting
Chain of Voltage-gated inwardly rectifying potassium channel KCNH2 (Q12809 whole entry): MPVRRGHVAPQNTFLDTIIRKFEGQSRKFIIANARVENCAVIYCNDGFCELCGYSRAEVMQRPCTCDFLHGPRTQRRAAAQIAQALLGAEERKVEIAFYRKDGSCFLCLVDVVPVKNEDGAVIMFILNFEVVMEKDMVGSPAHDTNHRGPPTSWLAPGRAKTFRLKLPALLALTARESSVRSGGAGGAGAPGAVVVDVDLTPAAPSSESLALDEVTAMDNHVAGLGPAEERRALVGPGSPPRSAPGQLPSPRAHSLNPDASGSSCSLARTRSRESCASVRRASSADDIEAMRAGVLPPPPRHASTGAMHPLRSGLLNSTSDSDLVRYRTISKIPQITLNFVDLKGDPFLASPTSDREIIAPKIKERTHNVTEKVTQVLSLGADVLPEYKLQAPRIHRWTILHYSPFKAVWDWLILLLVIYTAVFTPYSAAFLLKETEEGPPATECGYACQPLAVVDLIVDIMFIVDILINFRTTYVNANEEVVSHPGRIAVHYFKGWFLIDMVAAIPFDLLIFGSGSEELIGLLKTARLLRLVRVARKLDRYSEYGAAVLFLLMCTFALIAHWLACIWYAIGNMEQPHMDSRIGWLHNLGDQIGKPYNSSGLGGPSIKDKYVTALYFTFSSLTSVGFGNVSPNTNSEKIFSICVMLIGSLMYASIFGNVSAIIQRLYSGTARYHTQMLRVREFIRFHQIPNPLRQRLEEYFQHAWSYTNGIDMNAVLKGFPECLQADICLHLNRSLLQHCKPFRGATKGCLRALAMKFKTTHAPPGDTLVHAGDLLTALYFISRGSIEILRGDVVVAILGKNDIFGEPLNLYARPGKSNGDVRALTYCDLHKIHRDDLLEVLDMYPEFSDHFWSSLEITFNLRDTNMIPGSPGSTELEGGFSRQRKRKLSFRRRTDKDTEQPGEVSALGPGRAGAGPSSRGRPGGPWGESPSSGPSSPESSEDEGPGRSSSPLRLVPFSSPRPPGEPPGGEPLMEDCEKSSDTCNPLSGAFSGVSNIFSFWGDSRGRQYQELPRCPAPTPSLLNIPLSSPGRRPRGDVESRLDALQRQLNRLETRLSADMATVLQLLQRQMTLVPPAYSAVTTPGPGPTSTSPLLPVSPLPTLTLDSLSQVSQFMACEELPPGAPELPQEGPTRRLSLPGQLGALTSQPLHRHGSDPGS

Liver [7] = assay: Half life in human liver microsomes at 10 uM by LC-MS/MS analysis; assay type: ADME, microsome
Method in brief: (§4)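 Compound at 10 μM final was preincubated 5 min at 37 °C with NADPH regenerating system in phosphate buffer, pH 7.4. Human or mouse liver microsomes (0.5 mg/mL protein) were added to start the reaction. Samples were taken at 0 (no microsomes) and 10–60 min and measured by LC-MS/MS against an internal standard. Half-life = 0.693/k, with k the slope of ln peak-area ratio versus time. Three experiments, each in duplicate.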

Liver [8] = assay: Half life in mouse liver microsomes at 10 uM by LC-MS/MS analysis; assay type: ADME, microsome; method in brief: as §4
Rattus norvegicus = organism: Rattus norvegicus; assay: Displacement of [3H]-flunitrazepam from rat brain GABA-A receptor benzodiazepine site […] at 10 uM after 60 to 90 mins by scintillation counting
[9] = molecular target: 5-hydroxytryptamine receptor 7 (Homo sapiens) (UniProt P34969); assay: Displacement of [3H]-LSD from human recombinant 5HT7 receptor expressed in HEK293 cells at 10 uM after 60 to 90 mins by scintillation counting; assay type: cell-based; settings: tested as the 2H-labelled form
Chain of 5-hydroxytryptamine receptor 7 (Homo sapiens) (P34969 whole entry): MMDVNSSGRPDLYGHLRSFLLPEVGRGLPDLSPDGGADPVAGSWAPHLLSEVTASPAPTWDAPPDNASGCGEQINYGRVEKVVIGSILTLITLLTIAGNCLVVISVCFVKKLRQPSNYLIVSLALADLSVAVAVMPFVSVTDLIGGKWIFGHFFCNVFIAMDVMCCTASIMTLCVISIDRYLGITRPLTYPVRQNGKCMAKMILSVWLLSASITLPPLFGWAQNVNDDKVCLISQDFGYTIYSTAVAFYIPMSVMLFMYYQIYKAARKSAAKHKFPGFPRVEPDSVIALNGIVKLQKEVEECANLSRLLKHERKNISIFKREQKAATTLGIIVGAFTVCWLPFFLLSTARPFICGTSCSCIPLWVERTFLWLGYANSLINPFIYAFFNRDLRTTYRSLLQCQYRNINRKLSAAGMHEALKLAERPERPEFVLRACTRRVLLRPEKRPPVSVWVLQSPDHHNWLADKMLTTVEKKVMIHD

[10] = molecular target: Mu-type opioid receptor (Homo sapiens) (UniProt P35372); assay: Displacement of [3H]-DAMGO from human recombinant MOR expressed in HEK293 cells at 10 uM after 60 to 90 mins by scintillation counting; assay type: cell-based; settings: tested as the 2H-labelled form
Chain of Mu-type opioid receptor (Homo sapiens) (P35372 whole entry): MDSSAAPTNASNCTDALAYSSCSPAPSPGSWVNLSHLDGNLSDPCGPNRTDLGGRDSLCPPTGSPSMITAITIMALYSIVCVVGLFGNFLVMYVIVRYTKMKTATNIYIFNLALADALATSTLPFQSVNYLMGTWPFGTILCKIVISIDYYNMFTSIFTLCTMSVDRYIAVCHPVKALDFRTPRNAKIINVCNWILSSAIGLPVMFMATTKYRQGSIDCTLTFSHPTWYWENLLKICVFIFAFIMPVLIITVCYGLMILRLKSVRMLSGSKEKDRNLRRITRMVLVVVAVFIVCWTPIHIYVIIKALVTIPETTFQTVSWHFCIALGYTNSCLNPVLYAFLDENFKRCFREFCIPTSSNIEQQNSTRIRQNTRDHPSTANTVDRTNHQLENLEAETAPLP

[11] = molecular target: 5-hydroxytryptamine receptor 2B (Homo sapiens) (UniProt P41595); assay: Displacement of [3H]-LSD from human recombinant 5HT2B receptor expressed in HEK293 cells at 10 uM after 60 to 90 mins by scintillation counting; assay type: cell-based; settings: tested as the 2H-labelled form
Chain of 5-hydroxytryptamine receptor 2B (Homo sapiens) (P41595 whole entry): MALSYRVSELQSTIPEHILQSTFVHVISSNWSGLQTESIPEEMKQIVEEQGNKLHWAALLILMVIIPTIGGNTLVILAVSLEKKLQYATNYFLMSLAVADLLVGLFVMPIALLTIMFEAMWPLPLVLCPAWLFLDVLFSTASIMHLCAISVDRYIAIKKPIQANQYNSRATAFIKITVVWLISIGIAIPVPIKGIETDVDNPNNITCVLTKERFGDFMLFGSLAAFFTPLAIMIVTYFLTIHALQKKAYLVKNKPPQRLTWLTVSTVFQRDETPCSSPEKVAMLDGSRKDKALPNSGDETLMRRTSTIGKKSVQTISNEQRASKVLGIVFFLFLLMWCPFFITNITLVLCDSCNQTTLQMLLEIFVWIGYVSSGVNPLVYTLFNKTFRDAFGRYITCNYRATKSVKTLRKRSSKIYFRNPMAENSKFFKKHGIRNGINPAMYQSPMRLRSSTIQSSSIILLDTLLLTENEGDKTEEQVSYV

[12] = molecular target: T1, 5-hydroxytryptamine receptor 2C (Homo sapiens) (UniProt P28335); assay: Displacement of [3H]-mesulergine from human recombinant 5HT2C receptor expressed in HEK293T cells at 10 uM after 60 to 90 mins by scintillation counting; assay type: cell-based; settings: HEK-293T, tested as the 2H-labelled form
T1 sequence (whole entry): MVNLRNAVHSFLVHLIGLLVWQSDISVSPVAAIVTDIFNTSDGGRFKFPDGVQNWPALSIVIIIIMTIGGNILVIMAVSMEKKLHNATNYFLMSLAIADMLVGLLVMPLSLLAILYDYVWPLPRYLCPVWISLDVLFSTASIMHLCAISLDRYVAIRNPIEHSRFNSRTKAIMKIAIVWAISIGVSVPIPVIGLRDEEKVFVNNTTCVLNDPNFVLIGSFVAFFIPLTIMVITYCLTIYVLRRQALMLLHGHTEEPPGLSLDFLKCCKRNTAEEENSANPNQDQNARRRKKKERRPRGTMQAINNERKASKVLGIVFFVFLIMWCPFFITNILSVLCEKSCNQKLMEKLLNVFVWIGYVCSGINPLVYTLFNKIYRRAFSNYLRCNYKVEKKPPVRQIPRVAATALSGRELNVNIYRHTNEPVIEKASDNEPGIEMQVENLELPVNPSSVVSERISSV

SMILES | remaining at 1 h, 10 µM [1] [%] | remaining at 1 h, 10 µM [2] [%] | Activity (Mus musculus) | inhibition (INH) [6] | t1/2 (Liver [7]) [h] | t1/2 (Liver [8]) [h] | also measured
COc1ccc(-n2nc3c4ccc(Br)cc4[nH]cc-3c2=O)cn1 | 93.4 | 93.1 | Non-Toxic | Not Active | – | – | solubility [3]: 7.3 µM (≈ 2.71 µg/mL); solubility [4]: 7.2 µM (≈ 2.67 µg/mL); Activity (HEK-293T): Non-Toxic; Activity (HepG2): Non-Toxic; Activity ([5]; tested as the 2H-labelled form): Active
[2H]C([2H])([2H])Oc1ccc2c3nn(-c4ccccc4OC([2H])([2H])[2H])c(=O)c-3c[nH]c2c1 | 90.5 | 92 | – | Not Active | 9.9 | 13.9 | Activity (HEK-293T): Non-Toxic; Activity (HepG2): Non-Toxic
COc1ccc2c3nn(-c4ccccc4OC)c(=O)c-3c[nH]c2c1 | – | – | – | – | – | – | inhibition (Rattus norvegicus; tested as the 2H-labelled form): inactive
[2H]C([2H])([2H])Oc1ccc(-n2nc3c4ccc(Br)cc4[nH]cc-3c2=O)cn1 | 97.8 | 98.4 | Non-Toxic | Not Active | – | – | –
[2H]C([2H])([2H])Oc1ccc2c3nn(-c4ccc(OC([2H])([2H])[2H])nc4)c(=O)c-3c[nH]c2c1 | 90 | 92.5 | Non-Toxic | – | 9.8 | 14.5 | –
[2H]C([2H])([2H])Oc1ccc(-n2nc3c4cc(OC([2H])([2H])[2H])ccc4[nH]cc-3c2=O)cc1 | – | – | – | Not Active | – | – | –
COc1cccc(-n2nc3c4ccc(Br)cc4[nH]cc-3c2=O)c1 | – | – | – | – | – | – | inhibition (Rattus norvegicus; tested as the 2H-labelled form): Active; inhibition [9]: Active; inhibition [10]: Active; inhibition [11]: Active; inhibition [12]: Active
[2H]C([2H])([2H])Oc1ccc(-n2nc3c4cc(Cl)ccc4[nH]cc-3c2=O)cc1 | 92.2 | 85.5 | Non-Toxic | Not Active | – | – | Activity (HEK-293T): Non-Toxic; Activity (HepG2): Non-Toxic
[2H]C([2H])([2H])Oc1cccc(-n2nc3c4ccc(OC([2H])([2H])[2H])cc4[nH]cc-3c2=O)c1 | 89.5 | 90.5 | – | Not Active | 7.7 | 9.9 | Activity (HEK-293T): Non-Toxic; Activity (HepG2): Non-Toxic
COc1ccccc1-n1nc2c3ccc(Br)cc3[nH]cc-2c1=O | – | – | – | – | – | – | inhibition (Rattus norvegicus; tested as the 2H-labelled form): Active; inhibition [9]: Active; inhibition [10]: Active; inhibition [11]: Active; inhibition [12]: Active
[2H]C([2H])([2H])Oc1cccc(-n2nc3c4ccc(Br)cc4[nH]cc-3c2=O)c1 | 63.5 | 79.5 | – | Not Active | 1.8 | 3.6 | –
[2H]C([2H])([2H])Oc1ccc2[nH]cc3c(=O)n(-c4ccccc4OC([2H])([2H])[2H])nc-3c2c1 | – | – | – | Not Active | – | – | –
COc1ccc(-n2nc3c4cc(Cl)ccc4[nH]cc-3c2=O)cn1 | 91.6 | 85.6 | Non-Toxic | Not Active | – | – | solubility [3]: 0.8 µM (≈ 0.261 µg/mL); solubility [4]: 0.9 µM (≈ 0.294 µg/mL); inhibition (Rattus norvegicus): Active; inhibition (Rattus norvegicus; tested as the 2H-labelled form): Active; Activity (HEK-293T): Non-Toxic; Activity (HepG2): Non-Toxic; Activity ([5]; tested as the 2H-labelled form): inactive
[2H]C([2H])([2H])Oc1ccccc1-n1nc2c3ccc(OC)cc3[nH]cc-2c1=O | 79.9 | 93 | – | Not Active | 3.5 | 10.9 | –
COc1ccc(-n2nc3c4cnc(OC)cc4[nH]cc-3c2=O)cc1 | 91 | 93 | – | Not Active | 10.6 | 12 | solubility [3]: 103.7 µM (≈ 33.4 µg/mL); solubility [4]: 135.9 µM (≈ 43.8 µg/mL); Activity [5]: Active
[2H]C([2H])([2H])Oc1ccccc1-n1nc2c3ccc(Br)cc3[nH]cc-2c1=O | 92.8 | 61.3 | – | Not Active | 14.2 | 1.5 | –
COc1ccccc1-n1nc2c3cc(Cl)ccc3[nH]cc-2c1=O | – | – | – | – | – | – | inhibition (Rattus norvegicus; tested as the 2H-labelled form): Active; Activity ([5]; tested as the 2H-labelled form): inactive
[2H]C([2H])([2H])Oc1cccc(-n2nc3c4cc(OC([2H])([2H])[2H])ccc4[nH]cc-3c2=O)c1 | – | – | – | Not Active | – | – | –
[2H]C([2H])([2H])Oc1ccc(-n2nc3c4cc(Cl)ccc4[nH]cc-3c2=O)cn1 | 93 | 85.1 | Non-Toxic | Not Active | – | – | –
[2H]C([2H])([2H])Oc1cccc(-n2nc3c4ccc(OC)cc4[nH]cc-3c2=O)c1 | 81.3 | 91.6 | – | Not Active | 3.9 | 14.5 | –
